Data published in ChEMBL document CHEMBL1221386, “Synthesis and pharmacological evaluation of 3-aryl-3-azolylpropan-1-amines as selective triple serotonin/norepinephrine/dopamine reuptake inhibitors” (Bioorg Med Chem Lett, 2010).

Legend:
[1] = biological target: Sodium-dependent serotonin transporter (Rattus norvegicus) (UniProt P31652); experiment: Displacement of [3H]paroxetine from SERT in rat cerebral cortex at 1 uM; assay type: tissue-based
In short: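 Competition binding against 2 nM [3H]paroxetine on freshly prepared rat frontal cortex membranes, homogenized and centrifuged twice at 20,000g, then resuspended in incubation buffer. Tris–HCl pH 7.4 buffer with NaCl and 5 mM KCl. Incubation 2 h at 25 °C, run in triplicate. Nonspecific binding defined with citalopram. Read-out is percent inhibition at 1 µM.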

[2] = biological target: T1, Sodium-dependent serotonin transporter (Homo sapiens, UniProt P31645); experiment: Inhibition of serotonin reuptake at human SERT expressed in HEK293 cells at 100 nM
Target sequence in this assay (P31645 whole entry, looked up): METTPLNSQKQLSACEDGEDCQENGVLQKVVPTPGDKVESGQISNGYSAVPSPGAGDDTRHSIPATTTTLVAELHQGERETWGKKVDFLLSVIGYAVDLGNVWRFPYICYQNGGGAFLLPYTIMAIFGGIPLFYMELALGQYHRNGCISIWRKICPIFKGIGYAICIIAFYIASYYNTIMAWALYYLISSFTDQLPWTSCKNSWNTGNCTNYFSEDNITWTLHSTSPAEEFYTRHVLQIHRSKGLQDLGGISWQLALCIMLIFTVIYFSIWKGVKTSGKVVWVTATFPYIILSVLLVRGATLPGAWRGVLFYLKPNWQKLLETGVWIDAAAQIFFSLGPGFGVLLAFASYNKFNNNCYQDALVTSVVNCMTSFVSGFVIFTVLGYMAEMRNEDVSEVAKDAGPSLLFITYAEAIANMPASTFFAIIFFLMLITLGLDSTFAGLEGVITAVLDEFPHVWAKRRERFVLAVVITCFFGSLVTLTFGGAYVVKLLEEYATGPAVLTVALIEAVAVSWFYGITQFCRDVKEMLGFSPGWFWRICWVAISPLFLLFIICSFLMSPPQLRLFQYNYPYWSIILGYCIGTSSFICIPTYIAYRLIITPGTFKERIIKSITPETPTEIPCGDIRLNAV

[3] = biological target: T2, Sodium-dependent noradrenaline transporter (Homo sapiens, UniProt P23975); experiment: Inhibition of norepinephrine reuptake at human NET expressed in MDCK cells at 100 nM
T2 sequence (P23975 whole entry): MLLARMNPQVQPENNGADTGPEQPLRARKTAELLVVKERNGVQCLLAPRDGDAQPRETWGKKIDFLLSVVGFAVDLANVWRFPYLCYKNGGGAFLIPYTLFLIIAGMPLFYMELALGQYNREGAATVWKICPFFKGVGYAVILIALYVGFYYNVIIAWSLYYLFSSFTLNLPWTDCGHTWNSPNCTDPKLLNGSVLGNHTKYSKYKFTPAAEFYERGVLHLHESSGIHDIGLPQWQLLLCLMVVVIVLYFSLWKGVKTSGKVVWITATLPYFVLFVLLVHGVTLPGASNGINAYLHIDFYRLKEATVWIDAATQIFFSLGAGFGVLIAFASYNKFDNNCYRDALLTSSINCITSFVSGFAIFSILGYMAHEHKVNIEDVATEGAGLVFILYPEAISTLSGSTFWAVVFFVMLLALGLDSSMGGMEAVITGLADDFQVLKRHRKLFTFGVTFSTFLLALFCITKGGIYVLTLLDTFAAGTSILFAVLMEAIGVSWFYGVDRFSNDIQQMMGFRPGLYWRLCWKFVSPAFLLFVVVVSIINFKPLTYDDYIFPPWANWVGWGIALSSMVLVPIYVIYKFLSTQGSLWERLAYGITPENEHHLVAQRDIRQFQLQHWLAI

[4] = Half life in human liver microsomes; assay type: ADME, Microsome
In short: (§1)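 Metabolic stability in human or rat liver microsomes. Half-lives measurable up to 60 min.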

[5] = biological target: T3, Sodium-dependent dopamine transporter (Homo sapiens, UniProt Q01959); experiment: Inhibition of dopamine reuptake at human dopamine transporter expressed in CHO cells at 100 nM
T3 sequence (Q01959 whole entry): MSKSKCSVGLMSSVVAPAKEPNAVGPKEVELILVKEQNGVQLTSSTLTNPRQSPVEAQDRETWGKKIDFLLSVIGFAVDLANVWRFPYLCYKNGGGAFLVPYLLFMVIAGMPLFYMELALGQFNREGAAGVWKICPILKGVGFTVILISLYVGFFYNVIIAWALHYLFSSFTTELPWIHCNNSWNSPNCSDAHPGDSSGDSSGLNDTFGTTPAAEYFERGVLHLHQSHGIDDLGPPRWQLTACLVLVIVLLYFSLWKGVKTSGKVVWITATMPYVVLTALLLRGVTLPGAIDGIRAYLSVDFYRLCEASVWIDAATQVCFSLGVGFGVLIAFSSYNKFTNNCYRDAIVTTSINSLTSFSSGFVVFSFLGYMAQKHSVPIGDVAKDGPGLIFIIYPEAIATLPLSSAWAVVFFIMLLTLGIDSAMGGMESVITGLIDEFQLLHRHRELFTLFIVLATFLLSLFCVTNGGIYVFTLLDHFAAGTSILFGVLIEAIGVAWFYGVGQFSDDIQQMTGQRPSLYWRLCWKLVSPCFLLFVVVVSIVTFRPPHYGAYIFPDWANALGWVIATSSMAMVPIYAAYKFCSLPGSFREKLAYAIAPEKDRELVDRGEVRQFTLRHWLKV

[6] = system: Mus musculus; experiment: Antidepressant activity in mouse assessed as reduction of mobility time by forced swimming test at 30 mg/kg, ip; set-up: scale not given: the % may be the effect or the level left; conditions: route intraperitoneal
[7] = biological target: T3, Sodium-dependent dopamine transporter; experiment: Inhibition of dopamine reuptake at human dopamine transporter expressed in CHO cells; assay type: cell-based
In short: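 CHO-K1 cells stably expressing human DAT, assayed for [3H]DA uptake in duplicate. Nomifensine served as standard. IC50 determined.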

[8] = Half life in rat liver microsomes; assay type: ADME, Microsome; in short: as §1
[9] = biological target: T2, Sodium-dependent noradrenaline transporter; experiment: Inhibition of norepinephrine reuptake at human NET expressed in MDCK cells; assay type: cell-based
[10] = biological target: T1, Sodium-dependent serotonin transporter; experiment: Inhibition of serotonin reuptake at human SERT expressed in HEK293 cells; assay type: cell-based
Target sequence in this assay (P31645 whole entry): as the sequence (P31645 whole entry, looked up) above

[11] = biological target: Sodium-dependent serotonin transporter (Rattus norvegicus) (UniProt P31652); experiment: Displacement of [3H]paroxetine from SERT in rat cerebral cortex at 100 nM
[12] = system: Mus musculus; experiment: Antidepressant activity in po dosed mouse assessed as reduction of mobility time by forced swimming test; assay type: functional; conditions: for minimal effective dose: read-out: MED
In short: (§2)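 Mouse forced swimming test with oral dosing. Read-out is immobility time, expressed as % reduction of immobility. Minimal effective dose is the lowest dose with p <0.05. ED50 is given with 95% confidence limits. Doses are in mg/kg.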

[13] = system: Mus musculus; experiment: Anxiolytic activity in mouse assessed as inhibition of marble buried at 10 mg/kg, ip by marble burying test; assay type: functional; conditions: route intraperitoneal
[14] = system: Mus musculus; experiment: Potentiation of […]-induced serotonin syndrome like behavior in po dosed mouse; assay type: functional; conditions: read-out: MED
In short: (§3)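 Mice, oral dosing. For serotonin potentiation, 5-hydroxytryptophan (5-HTP, serotonin precursor) is given to induce serotonin syndrome-like head twitch/stereotypy counts. Response is expressed as % potentiation relative to control group (0%). Minimal effective dose is the lowest dose reaching p <0.05. Doses are in mg/kg.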

[15] = system: Mus musculus; experiment: Antidepressant activity in po dosed mouse assessed as reduction of mobility time by tail suspension test; assay type: functional; conditions: read-out: MED
In short: (§4)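 Mouse tail suspension test with oral dose–response. Read-out is immobility time, reported as % reduction of immobility. Minimal effective dose is the lowest dose giving p <0.05. Doses are in mg/kg.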

[16] = system: Mus musculus; experiment: Antidepressant activity in mouse assessed as change in locomotion at 60 mg/kg, po; assay type: functional
[17] = system: Mus musculus; experiment: Antidepressant activity in mouse assessed as change in locomotion at 30 mg/kg, po; assay type: functional
[18] = system: Mus musculus; experiment: Potentiation of […]-induced serotonin syndrome like behavior in mouse at 10 mg/kg, po; assay type: functional; in short: as §3
[19] = system: Mus musculus; experiment: Anxiolytic activity in mouse assessed as inhibition of marble buried at 30 mg/kg, ip by marble burying test; assay type: functional; conditions: route intraperitoneal
[20] = system: Mus musculus; experiment: Analgesic activity in mouse assessed as reduction of acetic acid-induced writhing at 30 mg/kg
[21] = system: Mus musculus; experiment: Antidepressant activity in mouse assessed as reduction of mobility time at 7 mg/kg, po by tail suspension test; assay type: functional; set-up: scale not given: the % may be the effect or the level left; in short: as §4
[22] = system: Mus musculus; experiment: Antidepressant activity in mouse assessed as reduction of mobility time at 5 mg/kg, po by tail suspension test; assay type: functional; set-up: scale not given: the % may be the effect or the level left; in short: as §4
[23] = system: Mus musculus; experiment: Potentiation of […]-induced serotonin syndrome like behavior in mouse at 30 mg/kg, po; assay type: functional; in short: as §3
[24] = system: Mus musculus; experiment: Antidepressant activity in mouse assessed as reduction of mobility time by forced swimming test at 10 mg/kg, po; assay type: functional; set-up: scale not given: the % may be the effect or the level left; in short: as §2
[25] = system: Mus musculus; experiment: Antidepressant activity in mouse assessed as change in locomotion at 90 mg/kg, po; assay type: functional

Chain of Sodium-dependent serotonin transporter (Rattus norvegicus) (P31652 whole entry): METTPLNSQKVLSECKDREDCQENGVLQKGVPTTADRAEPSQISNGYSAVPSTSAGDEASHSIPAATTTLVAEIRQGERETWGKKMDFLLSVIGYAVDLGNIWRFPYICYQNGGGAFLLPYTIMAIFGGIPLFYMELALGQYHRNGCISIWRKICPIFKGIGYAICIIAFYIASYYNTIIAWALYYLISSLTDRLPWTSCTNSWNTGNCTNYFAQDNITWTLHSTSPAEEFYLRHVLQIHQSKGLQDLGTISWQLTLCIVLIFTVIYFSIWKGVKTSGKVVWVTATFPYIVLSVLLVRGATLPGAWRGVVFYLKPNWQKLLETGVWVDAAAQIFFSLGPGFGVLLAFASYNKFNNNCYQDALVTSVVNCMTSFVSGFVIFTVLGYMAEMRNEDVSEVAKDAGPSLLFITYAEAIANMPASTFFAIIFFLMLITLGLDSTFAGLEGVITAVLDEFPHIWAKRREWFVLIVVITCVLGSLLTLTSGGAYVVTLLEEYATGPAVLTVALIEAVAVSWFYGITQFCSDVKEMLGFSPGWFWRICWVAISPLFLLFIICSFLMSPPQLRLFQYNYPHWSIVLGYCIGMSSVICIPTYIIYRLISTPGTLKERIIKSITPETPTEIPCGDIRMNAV

Structure (SMILES) | inhibition [1] [%] | inhibition [2] [%] | inhibition [3] [%] | inhibition [5] [%] | inhibition [11] [%] | also measured
Cc1nnn(C(CCN(C)C)c2ccc(Cl)c(Cl)c2)n1 (racemic) | 69.4 | – | – | – | – | –
CNCCC(c1ccc2cc(Cl)ccc2c1)n1ncnn1 (racemic) | 52.1 | -4 | 20 | – | – | –
CN(C)CCC(c1ccc2ccccc2c1)n1ncnn1 (racemic) | 85.1 | 41 | 30 | 20 | – | half-life [4]: 50 min; Activity [6]: 43.2%; IC50 [7]: 616 nM; half-life [8]: 3 min; IC50 [9]: 264 nM; IC50 [10]: 138 nM
CNCCC(c1ccc(C(F)(F)F)cc1)n1ncnn1 (racemic) | – | – | – | – | 15.3 | –
CNCCC(c1ccc(Oc2ccccc2)cc1)n1ncnn1 (racemic) | – | – | – | – | -1.7 | –
CNCC[C@H](c1ccc(Cl)c(Cl)c1)n1nnc(C)n1 | – | – | – | – | 20 | –
CNCCC(c1ccccc1Cl)n1nnc(C)n1 (racemic) | – | – | – | – | 5.9 | –
CNCCC(c1ccc(OC(F)(F)F)cc1)n1ncnn1 (racemic) | – | – | – | – | 3.1 | –
CNCCC(c1ccc2cc(OC)ccc2c1)n1ncnn1 (racemic) | – | 88 | 70 | 4 | 81.2 | –
Cc1ccc(C(CCN(C)C)n2ncnn2)cc1C (racemic) | 49.2 | – | – | – | – | –
CNCCC(c1ccc(Cl)c(Cl)c1)n1nnc(C)n1 (racemic) | 86 | – | – | – | – | –
COc1ccc(C(CCN(C)C)n2ncnn2)cc1OC (racemic) | – | – | – | – | 12.9 | –
CNCC[C@@H](c1ccc2ccccc2c1)n1nnc(C)n1 | – | 82 | 79 | 7 | 60.2 | –
CN(C)CCC(c1ccc2ccccc2c1)n1nnc(-c2ccccc2)n1 (racemic) | 92.6 | – | – | – | – | –
CN(C)CCC(c1ccc2cc(F)ccc2c1)n1ncnn1 (racemic) | – | 61 | 12 | 7 | 74.1 | half-life [4]: > 60 min; half-life [8]: 3 min
CNCCC(c1ccc2cc(C)ccc2c1)n1ncnn1 (racemic) | 93.3 | 93 | 55 | 3 | – | –
Cc1ccc2cc(C(CCN(C)C)n3ncnn3)ccc2c1 (racemic) | 87.7 | – | – | – | – | –
CN(C)CCC(c1ccc(Cl)cc1Cl)n1ncnn1 (racemic) | – | – | – | – | -0.2 | –
CNCCC(Oc1ccc(C(F)(F)F)cc1)c1ccccc1 (stereo not drawn) [FLUOXETINE] | – | – | – | – | – | minimal effective dose [12]: 50 mg/kg; inhibition in vivo at 10 mg/kg [13]: 60.3%; minimal effective dose [14]: 3 mg/kg
CNCCC(c1ccc2cc(F)ccc2c1)n1ncnn1 (racemic) | – | 59 | 25 | 6 | 80.1 | half-life [4]: > 60 min; half-life [8]: 29 min
CNCCC(c1ccc(Cl)c(Cl)c1)n1ncnn1 (racemic) | 86 | 35 | 56 | 48 | – | half-life [4]: > 60 min; IC50 [7]: 116 nM; half-life [8]: > 60 min; IC50 [9]: 69 nM; IC50 [10]: 181 nM
CN(C)CCC(c1cccc(Cl)c1)n1ncnn1 (racemic) | – | – | – | – | -5.6 | –
Cc1nnn(C(CCN(C)C)c2ccc(C(C)(C)C)cc2)n1 (racemic) | – | – | – | – | -3 | –

Structure (SMILES) | inhibition [1] [%] | inhibition [2] [%] | inhibition [3] [%] | inhibition [5] [%] | inhibition [11] [%] | also measured
CNCCC(c1ccc(Cl)cc1)n1ncnn1 (racemic) | 41.1 | – | – | – | – | –
CNCCC(c1ccc2ccccc2c1)n1nnc(-c2ccccc2)n1 (racemic) | 98.4 | – | – | – | – | Activity [6]: 5.5%
CNCCC(c1ccc(Cl)c(Cl)c1Cl)n1ncnn1 (racemic) | – | – | – | – | 39.1 | –
CN(C)CCC(c1ccc(OCc2ccccc2)cc1)n1ncnn1 (racemic) | – | – | – | – | 9.5 | –
CN(C)CCC(c1ccc(Cl)c(Cl)c1)n1ncnn1 (racemic) | 72 | 27 | 37 | 58 | – | half-life [4]: 55 min; IC50 [7]: 78 nM; half-life [8]: 3 min; IC50 [9]: 234 nM; IC50 [10]: 279 nM
CN(C)CCC(c1ccc(Cl)c(Cl)c1)n1nccn1 (racemic) | 69.9 | – | – | – | – | –
COc1ccc2cc(C(CCN(C)C)n3ncnn3)ccc2c1 (racemic) | – | 44 | 39 | 36 | 33.6 | –
CN(C)CCC(c1ccc(Cl)cc1)n1ncnn1 (racemic) | 32.4 | – | – | – | – | –
Cc1nnn(C(CCN(C)C)c2ccc3cc(F)ccc3c2)n1 (racemic) | – | 61 | 10 | 6 | 67.5 | –
COc1ccc(C(CN(C)C)C2(O)CCCCC2)cc1 (stereo not drawn) [VENLAFAXINE] | – | – | – | – | – | ED50 [12]: 38.4 mg/kg; minimal effective dose [12]: 30 mg/kg; minimal effective dose [15]: 7 mg/kg; Activity [16]: 139%; Activity [6]: 35.2%; Activity [17]: 119%; Activity [18]: 129%; minimal effective dose [14]: 10 mg/kg; inhibition in vivo at 30 mg/kg [19]: 82.3%; inhibition in vivo at 30 mg/kg [20]: 70.2%; Activity [21]: 56.3%
CNCCC(c1cccc2ccccc12)n1ncnn1 (racemic) | 51.6 | – | – | – | – | –
Cc1nnn(C(CCN(C)C)c2ccc3ccccc3c2)n1 (racemic) | 85 | – | – | – | – | –
CN(C)CCC(c1ccc(F)c(F)c1)n1ncnn1 (racemic) | 25.3 | – | – | – | – | –
CNCC[C@H](c1ccc2ccccc2c1)n1nnc(C)n1 | – | 23 | 37 | 3 | 34.5 | –
CNCCC(c1ccc2cc(OC)ccc2c1)n1nnc(C)n1 (racemic) | – | 82 | 84 | 3 | 80.2 | –
CNCCC(c1ccc2cc(F)ccc2c1)n1nnc(C)n1 (racemic) | – | 58 | 39 | 10 | 81.3 | half-life [4]: > 60 min; half-life [8]: 27 min
CNCCC(c1ccc2ccccc2c1)n1ncnn1 (racemic) | 90.4 | 78 | 84 | 10 | – | half-life [4]: 49 min; IC50 [7]: 1240 nM; half-life [8]: 12 min; IC50 [9]: 13.3 nM; IC50 [10]: 32 nM
CNCCC(c1ccc(Br)cc1)n1ncnn1 (racemic) | – | – | – | – | 10.7 | –
CNCCC(c1ccc2ccccc2c1)n1nnc(C)n1 (racemic) | 93.6 | – | – | – | – | –
COc1ccc(C(CCN(C)C)n2ncnn2)cc1Cl (racemic) | 39.9 | – | – | – | – | –
CN(C)CCC(c1ccc2cc(Cl)ccc2c1)n1ncnn1 (racemic) | 54.3 | 46 | 32 | 18 | – | –
Clc1ccc([C@]23CNC[C@H]2C3)cc1Cl [AMITIFADINE] | – | – | – | – | – | ED50 [12]: 30.1 mg/kg; minimal effective dose [12]: 50 mg/kg; Activity [22]: 33.2%; minimal effective dose [15]: 5 mg/kg; Activity [16]: 131%; Activity [17]: 150%; minimal effective dose [14]: 30 mg/kg; Activity [23]: 54%; inhibition in vivo at 30 mg/kg [19]: 99.1%; Activity [24]: 18%; inhibition in vivo at 30 mg/kg [20]: 93.7%; Activity [25]: 148%
